Experimental findings from ChEMBL document CHEMBL2021781, “Dual targeting of histone deacetylase and topoisomerase II with novel bifunctional inhibitors” (J Med Chem, 2012) are described below.

One data set concerns the target Histone deacetylase 1 (Homo sapiens, UniProt Q13547). Kind of data set: Inhibition of HDAC1 in human HeLa cell nuclear extract using Fluor de Lys as substrate after 15 mins by fluorometric analysis.
For data set [1], the target named is T1, Protein deacetylase HDAC6 (Homo sapiens, UniProt Q9UBN7).
T1 sequence (Q9UBN7 whole entry): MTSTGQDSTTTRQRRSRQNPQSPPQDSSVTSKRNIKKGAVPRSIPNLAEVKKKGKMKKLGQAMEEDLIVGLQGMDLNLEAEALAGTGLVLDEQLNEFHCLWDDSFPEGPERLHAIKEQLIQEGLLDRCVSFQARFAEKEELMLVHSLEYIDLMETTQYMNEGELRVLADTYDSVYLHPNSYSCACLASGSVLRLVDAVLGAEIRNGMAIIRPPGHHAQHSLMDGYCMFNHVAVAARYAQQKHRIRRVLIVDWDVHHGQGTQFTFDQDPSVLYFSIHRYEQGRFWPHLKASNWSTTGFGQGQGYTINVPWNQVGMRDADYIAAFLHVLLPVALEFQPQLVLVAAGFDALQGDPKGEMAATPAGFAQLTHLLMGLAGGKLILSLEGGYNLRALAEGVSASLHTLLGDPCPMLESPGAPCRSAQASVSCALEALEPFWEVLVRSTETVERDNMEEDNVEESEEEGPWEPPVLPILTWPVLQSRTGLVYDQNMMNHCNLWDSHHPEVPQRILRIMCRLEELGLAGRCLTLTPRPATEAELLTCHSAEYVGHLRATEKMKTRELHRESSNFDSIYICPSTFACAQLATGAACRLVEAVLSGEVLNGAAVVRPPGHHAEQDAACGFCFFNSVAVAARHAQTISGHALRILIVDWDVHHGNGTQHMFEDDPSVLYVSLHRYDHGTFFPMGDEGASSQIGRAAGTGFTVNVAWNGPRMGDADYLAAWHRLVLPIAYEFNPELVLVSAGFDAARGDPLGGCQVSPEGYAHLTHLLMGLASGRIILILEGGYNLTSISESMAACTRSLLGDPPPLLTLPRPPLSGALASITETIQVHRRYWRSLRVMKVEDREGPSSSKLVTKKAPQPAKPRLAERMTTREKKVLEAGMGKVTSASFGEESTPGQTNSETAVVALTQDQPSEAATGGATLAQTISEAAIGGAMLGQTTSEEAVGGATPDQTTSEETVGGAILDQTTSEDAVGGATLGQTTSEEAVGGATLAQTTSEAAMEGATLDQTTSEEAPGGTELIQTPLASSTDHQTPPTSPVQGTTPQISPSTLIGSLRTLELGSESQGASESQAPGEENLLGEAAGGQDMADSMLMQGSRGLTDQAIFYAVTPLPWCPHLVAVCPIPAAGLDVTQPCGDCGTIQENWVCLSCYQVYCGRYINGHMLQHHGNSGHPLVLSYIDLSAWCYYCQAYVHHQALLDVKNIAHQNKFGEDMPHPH
Kind of data set: Inhibition of HDAC6 in human HeLa cell nuclear extract using Fluor de Lys as substrate after 15 mins by fluorometric analysis.

In the next data set the target is T2, Histone deacetylase 8 (Homo sapiens, UniProt Q9BY41).
T2 sequence (Q9BY41 whole entry): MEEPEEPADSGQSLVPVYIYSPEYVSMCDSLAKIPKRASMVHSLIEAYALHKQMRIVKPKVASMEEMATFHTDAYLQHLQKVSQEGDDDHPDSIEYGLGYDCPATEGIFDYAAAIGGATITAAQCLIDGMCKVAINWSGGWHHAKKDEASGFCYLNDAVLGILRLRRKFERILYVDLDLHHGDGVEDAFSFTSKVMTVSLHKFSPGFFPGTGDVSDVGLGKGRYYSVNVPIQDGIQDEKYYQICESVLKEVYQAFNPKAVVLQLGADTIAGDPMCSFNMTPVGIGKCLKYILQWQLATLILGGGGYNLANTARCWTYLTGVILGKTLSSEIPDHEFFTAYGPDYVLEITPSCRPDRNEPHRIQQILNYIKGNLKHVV
Kind of data set: Inhibition of HDAC8 in human HeLa cell nuclear extract using Fluor de Lys as substrate after 15 mins by fluorometric analysis.

The test system of a further data set is SK-MES-1. The data set is described as follows: Antiproliferative activity against human SKMES1 cells after 72 hrs by MTS assay. The format is functional, cell-based. Conditions: SK-MES-1, 72 h. (In general: Tetrazolium assays rely on reduction of a dye to a coloured formazan, in cell work by metabolically active cells.)
Data set [2] addresses T3, Protein deacetylase HDAC6 (Homo sapiens) (UniProt Q9UBN7).
T3 sequence (whole entry): T1 sequence (Q9UBN7 whole entry)
Kind of data set: Inhibition of HDAC6-mediated tubulin acetylation in human DU145 cells at 130 nM after 4 hrs by Western blot analysis. Conditions: DU-145. The format is cell-based. In a few lines:
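DU-145 cells passaged 24 h before dosing, then treated 4 h, with no more than 0.1% DMSO including controls. Lysis in RIPA buffer with protease inhibitors, protein quantified against a BSA standard, SDS-PAGE and transfer. Blots probed with rabbit anti-tubulin and mouse anti-acetyl tubulin, read by near-infrared imaging at 700/800 nm.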
Background: A western blot detects proteins with antibodies after separation by electrophoresis.

Data set [3] addresses T4, Histone deacetylase (Homo sapiens) (UniProt Q13547+O15379+Q9UBN7+Q92769+Q9UQL6+Q8WUI4+Q9BY41+Q96DB2+P56524+Q9UKV0+Q969S8). The data set is described as follows: Inhibition of HDAC in human DU145 cells assessed as upregulation of p21 expression at 5 times IC50 concentration after 4 hrs by Western blot analysis relative to control. The format is cell-based. Conditions: DU-145. A digest of the protocol:
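Lysed in RIPA with protease inhibitors, cleared 14,000 RPM at 4°C. Immunoblotted, probing acetylated versus total tubulin; p21 also checked. Near-infrared detection at 700/800 nm.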

Data set [4] concerns the target DNA topoisomerase 2-alpha (Homo sapiens) (UniProt P11388). Kind of data set: Inhibition of topoisomerase 2 in human DU145 cells assessed as stabilization of enzyme-DNA cleavage complex at 130 nM after 72 hrs by immunoblot analysis. The format is cell-based. Conditions: DU-145. In a few lines: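 DU-145 cells dosed 30 min or 72 h; controls given 0.1% DMSO. 72 h samples equalized to the 30 min cell count before lysis in 1% sarkosyl. Lysates spun on a CsCl gradient at 31,000 RPM, room temperature, 12 h. Fractions holding Topo II–DNA complexes found by A260, slot-blotted onto nitrocellulose, and immunoblotted for Topo II.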

A short description of data set [5]: Drug uptake in human DU145 cell perinuclear region at 1 uM after 4 hrs by confocal microscopic analysis. The settings on record: du-145, 4 h. The format is ADME, cell-based. In a few lines: (§1)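 Cells plated on glass coverslips 24 h ahead, then given fresh media with compound at 1 μM for 4 h. After a PBS wash, coverslips were mounted and intracellular distribution imaged by confocal microscopy, excitation 488 nm. Done in DU-145 cells, with A549 lung tumor cells also examined.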

The nature of data set [6]: Drug uptake in human DU145 cell cytosol at 1 uM after 4 hrs by confocal microscopic analysis. The format is ADME, cell-based, DU-145. In a few lines:
as §1

A short description of data set [7]: Drug uptake in human A549 cell perinuclear region at 1 uM after 4 hrs by confocal microscopic analysis. Conditions: a549, 4 h. The format is ADME, cell-based. A digest of the protocol: as §1
The target in data set [8] is T4, Histone deacetylase (Homo sapiens). The settings on record: DU-145, 0.5 to 1 uM.

Calls of active or inactive are those of the source. The calls are words filed in the database; no cut-off is given here.

DNA topoisomerase 2-alpha (Homo sapiens), sequence (P11388 whole entry): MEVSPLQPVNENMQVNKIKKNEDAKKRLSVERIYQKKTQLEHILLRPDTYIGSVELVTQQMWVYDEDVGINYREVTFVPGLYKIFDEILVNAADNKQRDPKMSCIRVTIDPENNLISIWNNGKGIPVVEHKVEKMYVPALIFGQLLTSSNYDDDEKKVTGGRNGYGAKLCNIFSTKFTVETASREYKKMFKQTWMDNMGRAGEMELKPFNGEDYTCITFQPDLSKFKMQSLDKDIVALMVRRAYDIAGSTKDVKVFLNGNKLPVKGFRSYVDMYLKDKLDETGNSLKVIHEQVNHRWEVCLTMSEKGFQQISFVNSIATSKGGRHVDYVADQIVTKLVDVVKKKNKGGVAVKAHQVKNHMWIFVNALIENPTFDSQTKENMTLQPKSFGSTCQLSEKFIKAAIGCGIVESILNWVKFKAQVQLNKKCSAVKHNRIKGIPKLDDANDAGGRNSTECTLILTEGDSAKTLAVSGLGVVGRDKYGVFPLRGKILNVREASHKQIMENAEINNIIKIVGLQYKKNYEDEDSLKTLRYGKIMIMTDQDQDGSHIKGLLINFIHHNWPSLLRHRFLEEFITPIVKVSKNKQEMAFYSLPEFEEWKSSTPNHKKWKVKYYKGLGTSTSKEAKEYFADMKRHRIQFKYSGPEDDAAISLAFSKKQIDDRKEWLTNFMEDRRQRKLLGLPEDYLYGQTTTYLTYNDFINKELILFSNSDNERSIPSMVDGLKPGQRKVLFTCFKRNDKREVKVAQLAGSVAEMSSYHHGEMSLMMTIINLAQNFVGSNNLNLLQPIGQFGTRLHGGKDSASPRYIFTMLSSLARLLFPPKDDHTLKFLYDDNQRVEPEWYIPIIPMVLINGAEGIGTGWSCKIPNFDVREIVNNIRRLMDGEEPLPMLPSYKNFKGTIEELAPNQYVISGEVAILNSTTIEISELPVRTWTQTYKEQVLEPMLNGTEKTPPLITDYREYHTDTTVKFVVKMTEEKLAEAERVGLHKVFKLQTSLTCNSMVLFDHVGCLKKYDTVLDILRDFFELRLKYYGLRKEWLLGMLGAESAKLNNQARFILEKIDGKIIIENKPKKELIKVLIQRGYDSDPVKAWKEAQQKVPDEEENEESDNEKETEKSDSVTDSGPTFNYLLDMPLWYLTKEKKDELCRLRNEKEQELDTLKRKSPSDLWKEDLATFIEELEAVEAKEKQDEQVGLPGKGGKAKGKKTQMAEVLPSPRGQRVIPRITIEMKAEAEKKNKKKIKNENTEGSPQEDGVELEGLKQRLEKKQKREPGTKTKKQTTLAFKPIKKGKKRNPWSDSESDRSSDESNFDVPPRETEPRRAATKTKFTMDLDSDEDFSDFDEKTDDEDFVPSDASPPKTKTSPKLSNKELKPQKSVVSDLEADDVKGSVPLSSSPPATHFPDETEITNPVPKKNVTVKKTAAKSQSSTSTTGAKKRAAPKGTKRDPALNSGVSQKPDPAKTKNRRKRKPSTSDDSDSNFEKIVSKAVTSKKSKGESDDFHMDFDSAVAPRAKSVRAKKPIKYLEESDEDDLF
Histone deacetylase 1, sequence (Q13547 whole entry): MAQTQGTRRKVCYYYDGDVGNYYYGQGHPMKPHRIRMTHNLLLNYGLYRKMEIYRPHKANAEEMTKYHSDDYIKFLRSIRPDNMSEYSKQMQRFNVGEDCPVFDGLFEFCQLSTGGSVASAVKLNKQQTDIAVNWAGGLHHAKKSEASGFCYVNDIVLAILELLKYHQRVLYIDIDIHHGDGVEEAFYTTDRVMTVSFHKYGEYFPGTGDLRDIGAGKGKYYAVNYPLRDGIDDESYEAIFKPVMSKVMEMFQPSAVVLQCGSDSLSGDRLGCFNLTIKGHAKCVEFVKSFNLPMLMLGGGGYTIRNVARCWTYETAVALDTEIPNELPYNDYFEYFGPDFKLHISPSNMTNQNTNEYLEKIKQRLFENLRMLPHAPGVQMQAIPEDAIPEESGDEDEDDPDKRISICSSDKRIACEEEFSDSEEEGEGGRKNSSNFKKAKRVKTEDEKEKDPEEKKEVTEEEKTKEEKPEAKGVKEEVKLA

As for `COc1cccc2c1C(=O)c1c(O)c3c(c(O)c1C2=O)C[C@@](O)(C(C)=O)C[C@@H]3O[C@H]1C[C@H](NCc2ccc(NC(=O)CCCCCCC(=O)NO)cc2)[C@H](O)[C@H](C)O1`, the IC50 amounted to 47 nM against Histone deacetylase 1, 20 nM in data set [1], 220 nM against Histone deacetylase 8 and 470 nM in the data set with SK-MES-1. Also, the inhibition entry in [2] and in data set [4] was “Active” each time. In addition, the result in data set [3] was inactive. The Drug uptake result in data set [5], in data set [6] and in data set [7] was “Active” each time. Further, in [8], the inhibition result is “inactive”.

For orientation: IC50 means the midpoint of a concentration-inhibition curve. Low values mean greater potency in that assay, high ones weaker potency in that assay.
